Test [1] relates to Cutibacterium acnes. Briefly: Antibacterial activity against Propionibacterium acnes ATCC 11827 up to 800 ug/ml after 2 days by broth dilution method. It is filed as functional, organism-based. In outline:
(§1)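 Broth dilution in 0.8% nutrient broth, 0.5% yeast extract and 0.1% glucose. Compound in DMF, diluted twofold, 1% DMF final, highest 800 µg/ml. Inoculum was a 2-day-old culture, reactivated at 30° with shaking (B. subtilis), at 30° stationary (Br. ammoniagenes) or at 37° stationary (others). Stationary incubation 2 days; growth by OD at 660 nm; MIC = lowest concentration with no growth.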

In test [2] the test system is Corynebacterium ammoniagenes. Briefly: Antibacterial activity against Brevibacterium ammoniagenes ATCC 6872 up to 800 ug/ml after 2 days by broth dilution method. It is filed as functional, organism-based. The gist of the method: as §1
On the technique in general: Broth dilution looks for growth in wells or tubes with falling amounts of substance.

Test [3] concerns Streptococcus mutans. As to the kind of experiment: Antibacterial activity against Streptococcus mutans ATCC 25175 up to 800 ug/ml after 2 days by broth dilution method. Type of test: functional, organism-based. The gist of the method:
(§2)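 Twofold broth dilution in 3.7% brain heart infusion broth. Sample dissolved in DMF, 1% DMF final, top concentration 800 µg/ml. Inoculated with 2-day-old culture reactivated in stationary culture at 37°. Stationary incubation for 2 days, turbidity read at 660 nm; MIC taken as lowest concentration showing no growth.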

Test [4] has as its system Bacillus subtilis. Briefly: Antibacterial activity against Bacillus subtilis ATCC 9372 up to 800 ug/ml after 2 days by broth dilution method. Type of test: functional, organism-based. The gist of the method:
as §1

For test [5], the system named is Staphylococcus aureus. Briefly: Antibacterial activity against Staphylococcus aureus ATCC 12598 up to 800 ug/ml after 2 days by broth dilution method. It is filed as functional, organism-based. The gist of the method: as §1
The test system of test [6] is Streptococcus mutans. Briefly: Ratio of MIC for Streptococcus mutans ATCC 25175 to MIC for Streptococcus mutans ATCC 25175 in presence of 0.5 MIC of crinitol. Type of test: functional.
The test system of test [7] is Bacillus subtilis. Briefly: Antibacterial activity against Bacillus subtilis ATCC 9372 after 2 days by broth dilution method. Conditions: ATCC 9372, 48 h. Type of test: functional. In outline: as §1
The subject of test [8] is Staphylococcus aureus. As to the kind of experiment: Antibacterial activity against Staphylococcus aureus ATCC 12598 after 2 days by broth dilution method. It is filed as functional. The settings on record: ATCC 12598, 48 h. In outline:
as §1

The subject of test [9] is Corynebacterium ammoniagenes. Briefly: Antibacterial activity against Brevibacterium ammoniagenes ATCC 6872 after 2 days by broth dilution method. It is filed as functional. Conditions: ATCC 6872, 48 h. In outline:
as §1

In test [10] the test system is Corynebacterium ammoniagenes. Briefly: Antibacterial activity against Brevibacterium ammoniagenes ATCC 6872 after 2 days by broth dilution method in presence of 0.5 MIC of crinitol. The settings on record: ATCC 6872, 48 h. Type of test: functional.
Test [11] has as its system Bacillus subtilis. As to the kind of experiment: Antibacterial activity against Bacillus subtilis ATCC 9372 after 2 days by broth dilution method in presence of 0.5 MIC of crinitol. It is filed as functional. Conditions: ATCC 9372, 48 h.
Test [12] has as its system Streptococcus mutans. As to the kind of experiment: Antibacterial activity against Streptococcus mutans ATCC 25175 after 2 days by broth dilution method in presence of 0.5 MIC of crinitol. Type of test: functional. The settings on record: ATCC 25175, 48 h.
Test [13] concerns Cutibacterium acnes. As to the kind of experiment: Antibacterial activity against Propionibacterium acnes ATCC 11827 after 2 days by broth dilution method in presence of 0.5 MIC of crinitol. Type of test: functional. The settings on record: ATCC 11827, 48 h.
For test [14], the system named is Streptococcus mutans. Briefly: Antibacterial activity against Streptococcus mutans ATCC 25175 after 2 days by broth dilution method. Type of test: functional. The settings on record: ATCC 25175, 48 h. In outline: as §2
In test [15] the test system is Cutibacterium acnes. Briefly: Antibacterial activity against Propionibacterium acnes ATCC 11827 after 2 days by broth dilution method. The settings on record: ATCC 11827, 48 h. It is filed as functional. The gist of the method:
as §1

The test system of test [16] is Staphylococcus aureus. As to the kind of experiment: Antibacterial activity against Staphylococcus aureus ATCC 12598 after 2 days by broth dilution method in presence of 0.5 MIC of crinitol. The settings on record: ATCC 12598, 48 h. It is filed as functional.
Test [17] deals with Bacillus subtilis. As to the kind of experiment: Ratio of MIC for Bacillus subtilis ATCC 9372 to MIC for Bacillus subtilis ATCC 9372 in presence of 0.5 MIC of butylated hydroxyanisole. Type of test: functional.
Test [18] has as its system Cutibacterium acnes. Briefly: Ratio of MIC for Propionibacterium acnes ATCC 11827 to MIC for Propionibacterium acnes ATCC 11827 in presence of 0.5 MIC of butylated hydroxyanisole. It is filed as functional.
In test [19] the test system is Cutibacterium acnes. As to the kind of experiment: Antibacterial activity against Propionibacterium acnes ATCC 11827 after 2 days by broth dilution method in presence of 0.5 MIC of butylated hydroxytoluene. It is filed as functional. Conditions: ATCC 11827, 48 h. The gist of the method:
(§3)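 Checkerboard: twofold dilutions of crinitol crossed with twofold dilutions of the antioxidant (BHA or BHT). Medium was nutrient broth/yeast extract/glucose, or 3.7% brain heart infusion for S. mutans. DMF at 1% final, 2-day-old inoculum, stationary culture 2 days. Growth by OD 660 nm; MIC = lowest concentration without growth.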

Test [20] deals with Streptococcus mutans. As to the kind of experiment: Ratio of MIC for Streptococcus mutans ATCC 25175 to MIC for Streptococcus mutans ATCC 25175 in presence of 0.5 MIC of butylated hydroxytoluene. Type of test: functional.
In test [21] the test system is Staphylococcus aureus. As to the kind of experiment: Antibacterial activity against Staphylococcus aureus ATCC 12598 after 2 days by broth dilution method in presence of 0.5 MIC of butylated hydroxyanisole. Type of test: functional. Conditions: ATCC 12598, 48 h. The gist of the method:
as §3

Test [22] deals with Corynebacterium ammoniagenes. Briefly: Antibacterial activity against Brevibacterium ammoniagenes ATCC 6872 after 2 days by broth dilution method in presence of 0.5 MIC of butylated hydroxyanisole. Type of test: functional. The settings on record: ATCC 6872, 48 h. The gist of the method: as §3
For test [23], the system named is Corynebacterium ammoniagenes. Briefly: Antibacterial activity against Brevibacterium ammoniagenes ATCC 6872 after 2 days by broth dilution method in presence of 0.5 MIC of butylated hydroxytoluene. It is filed as functional. The settings on record: ATCC 6872, 48 h. The gist of the method:
as §3

Test [24] relates to Bacillus subtilis. Briefly: Ratio of MIC for Bacillus subtilis ATCC 9372 to MIC for Bacillus subtilis ATCC 9372 in presence of 0.5 MIC of butylated hydroxytoluene. Type of test: functional.
In test [25] the test system is Corynebacterium ammoniagenes. As to the kind of experiment: Ratio of MIC for Brevibacterium ammoniagenes ATCC 6872 to MIC for Brevibacterium ammoniagenes ATCC 6872 in presence of 0.5 MIC of butylated hydroxytoluene. It is filed as functional.
In test [26] the test system is Bacillus subtilis. Briefly: Antibacterial activity against Bacillus subtilis ATCC 9372 after 2 days by broth dilution method in presence of 0.5 MIC of butylated hydroxyanisole. It is filed as functional. Conditions: ATCC 9372, 48 h. In outline:
as §3

Test [27] concerns Corynebacterium ammoniagenes. Briefly: Ratio of MIC for Brevibacterium ammoniagenes ATCC 6872 to MIC for Brevibacterium ammoniagenes ATCC 6872 in presence of 0.5 MIC of butylated hydroxyanisole. Type of test: functional.
Test [28] has as its system Cutibacterium acnes. Briefly: Ratio of MIC for Propionibacterium acnes ATCC 11827 to MIC for Propionibacterium acnes ATCC 11827 in presence of 0.5 MIC of butylated hydroxytoluene. Type of test: functional.
Test [29] concerns Bacillus subtilis. Briefly: Antibacterial activity against Bacillus subtilis ATCC 9372 after 2 days by broth dilution method in presence of 0.5 MIC of butylated hydroxytoluene. Type of test: functional. Conditions: ATCC 9372, 48 h. The gist of the method:
as §3

Test [30] concerns Staphylococcus aureus. As to the kind of experiment: Antibacterial activity against Staphylococcus aureus ATCC 12598 after 2 days by broth dilution method in presence of 0.5 MIC of butylated hydroxytoluene. It is filed as functional. The settings on record: ATCC 12598, 48 h. The gist of the method: as §3
In test [31] the test system is Cutibacterium acnes. As to the kind of experiment: Antibacterial activity against Propionibacterium acnes ATCC 11827 after 2 days by broth dilution method in presence of 0.5 MIC of butylated hydroxyanisole. The settings on record: ATCC 11827, 48 h. Type of test: functional. In outline: as §3
The test system of test [32] is Streptococcus mutans. Briefly: Antibacterial activity against Streptococcus mutans ATCC 25175 after 2 days by broth dilution method in presence of 0.5 MIC of butylated hydroxytoluene. Type of test: functional. Conditions: ATCC 25175, 48 h. The gist of the method: as §3
The subject of test [33] is Streptococcus mutans. Briefly: Antibacterial activity against Streptococcus mutans ATCC 25175 after 2 days by broth dilution method in presence of 0.5 MIC of butylated hydroxyanisole. Conditions: ATCC 25175, 48 h. Type of test: functional. In outline:
as §3

In brackets after ≈: the same amount, converted by molar mass. Activity calls are given as the source filed them. No cut-off for these calls is given here.

For `CC(=O)OC/C=C(\C)CC/C=C(\C)C[C@H](/C=C(\C)CCC=C(C)C)OC(C)=O`, the outcome in test [1], in test [2], in [3], in test [4] and in test [5] was inactive.
For the molecule `CC(=O)O[C@@H](/C=C(\C)CCC=C(C)C)C/C(C)=C/CC/C(C)=C/CO`, the result in [1], in test [2], in test [3], in [4] and in test [5] was inactive.
For the molecule `CC(C)=CCC/C(C)=C/C(=O)C/C(C)=C/CC/C(C)=C/CO`, the outcome in [1], in [2], in [3], in [4] and in test [5] was inactive.
For `CC(C)=CCC/C(C)=C/CC/C(C)=C/CC/C(C)=C/CO`, the outcome in [1], in [2], in test [3], in [4] and in test [5] was inactive.
As a reminder, the MIC is the lowest concentration found to suppress growth. Turning to `COc1ccc(O)c(C(C)(C)C)c1.COc1ccc(O)cc1C(C)(C)C` [BUTYLATED HYDROXYANISOLE], the Ratio in test [6] is reported as 18. The MIC in test [7] was 100 µg/mL; in test [8], 200 µg/mL; in test [9], 200 µg/mL; in [10], 100 µg/mL; in test [11], 50 µg/mL; in test [12] it was 12.5 µg/mL. The MIC is 6.25 µg/mL in test [13], 100 µg/mL in test [14], 50 µg/mL in test [15] and 200 µg/mL in test [16].
In the case of `Cc1cc(C(C)(C)C)c(O)c(C(C)(C)C)c1` [BUTYLATED HYDROXYTOLUENE], the Ratio in [6] is on record as 16. Also, the MIC was 25 µg/mL (≈ 113 µM) in [7]; greater than 800 µg/mL in test [8]; 25 µg/mL (≈ 113 µM) in [9]; 12.5 µg/mL in test [10]; 6.25 µg/mL in test [11]; 1.57 µg/mL in test [12]. Also, the MIC in [13] was 6.25 µg/mL; in test [14], 25 µg/mL (≈ 113 µM); in test [15] it was 25 µg/mL (≈ 113 µM).
As to `CC(C)=CCC/C(C)=C/[C@H](O)C/C(C)=C/CC/C(C)=C/CO` [CRINITOL], the Ratio in test [17] is 1; in [18], 4; in [20], 64; in test [24], 4; in [25], 2; in test [27], 1. In test [28], the Ratio is 4. For the same molecule, the MIC in test [7] is 50 µg/mL (≈ 163 µM); in test [19] it was 6.25 µg/mL; in [8], 400 µg/mL (≈ 1310 µM); in test [21], 400 µg/mL; in [9], 100 µg/mL (≈ 326 µM); in [22], 100 µg/mL. Moreover, the MIC was determined as 50 µg/mL (≈ 163 µM) in test [14]; 50 µg/mL in test [23]; 25 µg/mL (≈ 81.6 µM) in [15]; 50 µg/mL in test [26]; 12.5 µg/mL in test [29]; 400 µg/mL in test [30]. Besides, the MIC in [31] is 6.25 µg/mL; in test [32] it was 0.78 µg/mL; in [33], 12.5 µg/mL.
